Screens as filed in PubChem.
Fibroblast inh: blocks proliferation of human lung fibroblasts | LL 47 human lung fibroblast viability, ATP luminescence; active compounds read low | viability, % at 10 µM | 85,000 compounds, 1.1% hits;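 active means viability at or below 50% in the single dose screen; inactive means viability above 50%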;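 further: compound exposure lasted 72 h before the ATP readout; 100% = median luminescence of untreated cell-only wells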
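Assay system: human lung fibroblast line LL 47, low passage. Input: 1,150 fibroblasts seeded per well. Times: overnight cell rest, 72 h compound treatment at 37 °C. Evaluation: % viability of median cell-only signal. Technique: luminescent ATP detection, CellTiter-Glo. Control set: cell-only wells, no compound.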
HUVEC prolif 384: inhibitors of human endothelial cell proliferation; viability, % at 10 µM (by protocol); HUVEC proliferation, CellTiter-Glo luminescence, 72 h; active compounds read low; 86,000 compounds, 1.1% hits;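 active means viability at or below 30%; inactive means viability above 30%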;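 further: 100% = median luminescence of DMSO-only cell control wells on each plate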
H69AR inhibit: blocks growth of human H69AR lung tumor cells. H69AR lung tumor viability, ATP luminescence, 72 h; active compounds read low. viability, % at 10 µM. 85,000 compounds, 6% hits;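 active means viability at or below 40%; inactive means viability above 40%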;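 further: multidrug resistant small cell line overexpressing MRP-1 efflux transporter; 100% = mean luminescence of untreated control wells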
PTEN del growth: suppresses growth of cells with PTEN deletion; HCT116 PTEN-null viability, CellTiter-Glo, 60 h; active compounds read low; viability, % at 10 µM; 140,000 compounds, 1.2% hits;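 active means viability at or below a set limit, 4 SD under the median of all tested compounds, cut at about 3.7% in these data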;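 further: PTEN knockout HCT116 line with beta catenin targeted HCT116 as companion control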
HCT116 bCat-KO: beta-catenin-lacking colon tumor cell growth suppression; HCT116 beta-catenin knockout viability, CellTiter-Glo, 60 h; active compounds read low; viability, % at 10 µM; 140,000 compounds, 1.5% hits;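 active means viability at or under a set limit, the compound median less 4 SD, cut at about 6% in these data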;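 further: 0% = Hyamine 1622 control at 20 µM and 100% = untreated cell control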
* = called active by the depositor; / = no result shown. The entries come from a sample that favours hits as a whole.

SMILES	Fibroblast inh	HUVEC prolif 384	H69AR inhibit	PTEN del growth	HCT116 bCat-KO
CC1=NN(C(=O)c2ccc(Cn3cc([N+](=O)[O-])cn3)cc2)C(O)(C(F)(F)F)C1 (stereo not drawn)	/	/	/	89	82
CCOc1ccc(C2=Nn3c(nnc3-c3ccco3)SC2)cc1	93	98	76	98	98
CN1CC2([N+](=O)[O-])CC=C(OCCO)C([N+](=O)[O-])(C1)C2 (stereo not drawn)	/	/	/	95	89
Cc1ccc(C(=O)C2CCN(CC(=O)Nc3nc(C)cs3)CC2)cc1	/	/	/	70	64
CCOc1ccc(NC(=O)Cn2nnc(-c3ccccc3NC(=O)CC)n2)cc1	89	94	80	85	87
O=C(COc1ccc(Cl)cc1Cl)NCc1ccncc1	/	105	27*	87	94
CN1CCN(Cc2cc(=O)oc3cc4c(cc23)CCC4)CC1	100	93	85	92	79
COc1ccc(C(=O)COC(=O)c2ccc(NC(=O)c3ccccc3)cc2)cc1	/	/	/	33	1.1*
O=C(Nc1cccc(Cl)c1)Nc1nnc(-c2ccncc2)s1	/	/	/	3.2*	3.8*
Cc1ccc(NC(=O)c2ccc(-c3nn(C)c(=O)c4ccccc34)cc2)cc1	106	67	35*	79	87
Cc1ccc2nc(NC3=NCN(Cc4ccc5c(c4)OCO5)CN3)nc(C)c2c1	42*	65	28*	/	/
CCOC(=O)c1sc(NC(=O)Nc2cccc(Cl)c2)cc1C	/	/	/	2.4*	3.6*
COc1ccc(-c2ccc(-c3noc(-c4ccccc4OC)n3)c(OC)n2)cc1	100	72	34*	100	88
COc1cc2c3c(c1)C1(C(=O)N3C(C)(C)C=C2C)C(C#N)=C(N)Oc2cc(O)ccc21 (stereo not drawn)	93	68	65	74	74
COC(=O)c1sc(N)c(C(=O)OC)c1COC(=O)CCNS(=O)(=O)c1ccc(C)cc1	/	/	/	77	91
COCCn1cnc2c1c(=O)n(CC(=O)OCC(=O)NCC(F)(F)F)c(=O)n2Cc1ccccc1	/	/	/	95	89
CCOC(=O)Nc1sc2c(c1C#N)CCC(C)C2 (stereo not drawn)	83	98	99	104	89
COc1ccc(C=Nc2cccc3c(=O)[nH][nH]c(=O)c23)c2ccccc12	99	70	32*	90	94
O=C(Nc1ccccc1)Nc1ccc2snnc2c1	101	53	13*	66	52
c1ccc(COc2ccc(OCCCNC3CCCC3)cc2)cc1	76	59	40*	46	52
COCCCn1c(-c2ccco2)nc2ccccc2c1=O	97	95	96	88	92
Nc1nc(-c2ccccc2)cc(-c2ccccc2O)n1	81	17*	42	17	17
Brc1ccc(C2=Nn3c(nnc3-c3n[nH]c4c3CCC4)SC2)cc1	41*	48	20*	15	19
Cc1c(C(=O)Nc2cccc(Cl)c2)oc2ccc(S(=O)(=O)N3CCC4(CC3)OCCO4)cc12	81	49	13*	28	45
Cc1ccc2nc(/C(C#N)=C\c3ccc(N4CCOCC4)o3)[nH]c2c1	84	76	5.5*	62	76
SMILES	Fibroblast inh	HUVEC prolif 384	H69AR inhibit	PTEN del growth	HCT116 bCat-KO
Cc1ccc(C2C(C#N)=C(N)Oc3cc4c(cc32)OCO4)cc1 (stereo not drawn)	76	74	15*	17	20
Cc1ccccc1OCCCCn1cnc2ccccc21	103	46	74	21	17
O=C1C2C3C=CC(CO)(O3)C2C(=O)N1c1ccccc1-c1ccccc1 (stereo not drawn)	8.3*	78	3.9*	107	93
CCOCC(=O)Nc1cc(C(=O)OC)cc(C(=O)OC)c1	/	/	/	99	101
COc1cc2nc(SCc3c(C)noc3C)n(CCC3=CCCCC3)c(=O)c2cc1OC	86	71	27*	48	50
CCN(CC)CCCNC(=O)c1cc2c(-c3ccc(Cl)cc3)nn(C)c2s1	19*	2.4*	1.8*	1.6*	0.8*
Cc1ccc(NC(=O)CN(C)C(=O)COc2c(Cl)cc(Cl)c3ccc(C)nc23)cc1	/	/	/	83	74
Cc1c(CC(C)C)nc(N)c(C#N)c1-c1ccccc1	92	84	24*	70	70
CC(=O)/C=C/c1ccc2ccccc2n1	7.4*	30*	0.8*	1.2*	1.5*
COc1ccc(C(=O)/C=C/c2ccccc2F)c(OC(=O)c2ccc([N+](=O)[O-])cc2)c1	/	/	/	23	32
Cc1ccc(N=C(NOCc2ccc(Cl)cc2Cl)c2nonc2N)c(C)c1	83	92	66	54	42
Cc1ccc(-c2nnc(SCC(=O)Nc3ccccc3N3CCOCC3)o2)cc1	96	106	95	93	97
C(=C\c1nc(N2CCCC2)c2ccccc2n1)/c1ccccc1	/	/	/	2.2*	1.8*
C=CCNc1nc(NCc2ccccc2)c(C#N)c2c1CN(C)CC2	58	11*	29*	46	45
CCOc1ccccc1NC(=O)CN(c1cc(C)cc(C)c1)S(=O)(=O)c1c(C)noc1C	93	91	73	86	95
Cc1cc(C)n(-c2nc(NCCO)c3c4c(sc3n2)CCCC4)n1	84	78	11*	25	15
CC(C)P(=O)(c1cccc(C(=O)O)c1)C(C)C	/	/	/	96	88
CCC(=O)Nc1cccc(C(=O)/C=C/c2cc(Br)ccc2OC)c1	/	/	/	0.7*	0.8*
CCOc1ccccc1OCCCNCc1ccco1	/	/	/	102	85
O=C(CNCCC1=CCCCC1)Nc1ccc(N2CCCCCC2)cc1	23*	2.0*	0.2*	24	36
N#Cc1ccc(OCC(=O)Nc2ccccc2NS(=O)(=O)c2cccs2)cc1	/	/	/	89	92
COc1ccc(Cc2nnc(N/N=C/c3ccc(O)cc3O)[nH]c2=O)cc1OC	/	/	/	48	43
Cc1nc(-c2ccccc2)nc2[nH]c(-c3ccccc3)cc(=O)c12	96	55	15*	87	91
CCOC(=O)c1nnn(-c2nonc2N)c1CN1CCc2ccccc2C1	92	90	81	79	77
CN1CCN(NC(=O)c2ccc(Br)c(S(=O)(=O)N3CCOCC3)c2)CC1	/	/	/	91	89
Cc1ccc2c(c1)cc(CN(Cc1ccccc1)C(=O)N(C)C)c1nnnn12	101	95	91	/	/
Cc1ccccc1Cn1nc(C)c(NC(=O)/C=C/c2cnn(C)c2)c1C	/	/	/	86	86
COc1cc(/C=C/C(=O)c2ccc(NS(=O)(=O)c3ccc(C)cc3)cc2)ccc1OC(F)F	/	/	/	2.9*	4.8*
Cc1cccc(NC(=O)c2ccccc2O)c1C	90	99	53	89	82
COc1ccc(-c2noc(-c3ccccc3C(=O)Nc3cccnc3)n2)cc1	95	87	76	80	86
